{"data": "Measured values from different studies", "effect on": "cell growth or viability", "note": "Compare with care: the assays were run in different laboratories."}
{"SMILES": "COc1ccnc(COc2ccc(NC(=O)Nc3ccc(Cl)c(C(F)(F)F)c3)cc2)c1OC", "cell line": "L02", "test": "MTT", "setting": "72 h", "IC50": "> 100 µM"}
{"SMILES": "CC(=O)c1cccc(N=Nc2c(C(=O)O)cc(O)c(O)c2O)c1", "cell line": "PANC-1", "test": "MTT", "IC50": "9.2 µM"}
{"SMILES": "Cc1cnc(-c2ccc(-c3ccc(NC(=O)Nc4c(F)cc(F)cc4F)cc3F)c3c2C(=O)NC3)[nH]1", "cell line": "OCI-AML-3", "IC50": "0.0118 µM"}
{"SMILES": "COc1ccc(C(=O)O[C@@H]2CN3Cc4c(cc5c(c4OC)OCO5)[C@@]24C=C[C@H](OC)C[C@@H]34)cc1OC", "cell line": "PANC-1", "test": "WST-1", "IC50": "2.3 µM"}
{"SMILES": "c1cnc2c(c1)ccc1cccnc12", "cell line": "L02", "test": "MTT", "setting": "48 h", "IC50": "> 50 µM"}
{"SMILES": "CC(C)[C@H](N)C(=O)N1CCC[C@H]1B(O)O", "cell line": "OCI-AML2", "test": "ATP luminescence", "setting": "48 h", "IC50": "0.08 µM"}
{"SMILES": "Cc1cc(Oc2ccc(NC(=O)c3cnn(-c4ccc(Cl)cc4)c3C(F)(F)F)cc2F)c2nncn2n1", "cell line": "L02", "test": "MTT", "IC50": "> 50 µM"}
{"SMILES": "COc1cccc2c1C(=O)c1c(O)c3c(c(O)c1C2=O)C[C@@](O)(C(=O)CO)C[C@@H]3O[C@H]1C[C@H](N)[C@H](O)[C@H](C)O1", "cell line": "CCD-986Sk", "test": "MTT", "setting": "48 h", "IC50": "> 10 µg/mL"}
{"SMILES": "O=C(N/N=C/c1c(O)ccc2ccccc12)c1cc(-c2ccc3ccccc3c2)n[nH]1", "cell line": "WM-115", "test": "MTS", "setting": "24 h", "IC50": "9.7 µM"}
{"SMILES": "COCCCOc1ccnc(COc2ccc(NC(=O)Nc3cc(F)cc(F)c3)cc2)c1C", "cell line": "L02", "test": "MTT", "setting": "72 h", "IC50": "> 100 µM"}
{"SMILES": "Cc1cc(Oc2ccc(NC(=O)c3sc(-c4ccccn4)nc3C)cc2F)n2ncnc2n1", "cell line": "L02", "test": "MTT", "IC50": "> 50 µM"}
{"SMILES": "COCCCOc1ccnc(COc2ccc(NC(=O)Nc3ccc(F)cc3)cc2)c1C", "cell line": "L02", "test": "MTT", "setting": "72 h", "IC50": "> 100 µM"}
{"SMILES": "Nc1ncc(-c2cnn(C3CCNCC3)c2)cc1-c1nnc(CC2CC2)o1", "cell line": "OCI-AML-3", "test": "trypan blue", "setting": "72 h", "IC50": "0.479 µM"}
{"SMILES": "C#Cc1cccc(Nc2ncnc3cc(OCCOC)c(OCCOC)cc23)c1", "cell line": "PANC-1", "test": "MTT", "IC50": "0.05 µM"}
{"SMILES": "COCCCOc1ccnc(COc2ccc(NC(=O)Nc3ccc(Cl)c(C(F)(F)F)c3)cc2)c1C", "cell line": "L02", "test": "MTT", "setting": "72 h", "IC50": "> 100 µM"}
{"SMILES": "Cc1ccc(S(=O)(=O)N(C)CC(=O)N(Cc2ccc(C3CCCCC3)cc2)c2ccc(C(=O)O)c(O)c2)cc1", "cell line": "OCI-AML2", "IC50": "35.9 µM"}
{"SMILES": "CC[C@]1(O)C[C@H]2CN(CCc3c([nH]c4ccccc34)[C@@](C(=O)OC)(c3cc4c(cc3OC)N(C=O)[C@H]3[C@@](O)(C(=O)OC)[C@H](OC(C)=O)[C@]5(CC)C=CCN6CC[C@]43[C@@H]65)C2)C1", "cell line": "NALM-6", "test": "MTT", "setting": "48 h", "IC50": "0.00087 µM"}
{"SMILES": "COc1cc2c(Oc3ccc(NC(=O)C4(C(=O)Nc5ccc(F)cc5)CC4)cc3F)ccnc2cc1OCCCN1CCOCC1", "cell line": "L02", "test": "MTT", "IC50": "> 50 µM"}
{"SMILES": "Clc1ccnc2c1ccc1c(Cl)ccnc12", "cell line": "L02", "test": "MTT", "setting": "48 h", "IC50": "> 50 µM"}
{"SMILES": "Cc1c(OCC(F)(F)F)ccnc1COc1ccc(NC(=O)Nc2ccc(F)cc2)cc1", "cell line": "L02", "test": "MTT", "setting": "72 h", "IC50": "> 100 µM"}
{"SMILES": "COC1=C2C[C@@H](C)C[C@H](OC)[C@H](O)[C@@H](C)/C=C(\\C)[C@H](OC(N)=O)[C@@H](OC)/C=C\\C=C(/C)C(=O)NC(=CC1=O)C2=O", "cell line": "ARPE-19", "test": "MTT", "IC50": "0.1 µM"}
{"SMILES": "Cc1cc(Oc2ccc(NC(=O)c3sc(-c4ccncc4)nc3C)cc2F)c2nncn2n1", "cell line": "L02", "test": "MTT", "IC50": "> 50 µM"}
{"SMILES": "COc1c(C)cnc(COc2ccc(NC(=O)Nc3ccc(F)cc3)cc2)c1C", "cell line": "L02", "test": "MTT", "setting": "72 h", "IC50": "> 100 µM"}
{"SMILES": "CO[C@H]1/C=C\\C=C(/C)C(=O)NC2=C(C)C(=O)C(NCCN(C)C)=C(C[C@@H](C)C[C@H](OC)[C@H](O)[C@@H](C)/C=C(\\C)[C@@H]1OC(N)=O)C2=O", "cell line": "ARPE-19", "test": "MTT", "IC50": "> 20 µM"}
{"SMILES": "Cc1cc(Oc2ccc(NC(=O)c3sc(-c4ccc(F)cc4)nc3C)cc2)c2nncn2n1", "cell line": "L02", "test": "MTT", "IC50": "> 50 µM"}
{"SMILES": "CC[C@@H](C)[C@H](N)C(=O)N1Cc2ccccc2C1", "cell line": "OCI-AML2", "test": "ATP luminescence", "setting": "48 h", "IC50": "1.44 µM"}
{"SMILES": "COc1cc(-c2ncn(/C=C\\C(=O)OC(C)C)n2)cc(C(F)(F)F)c1", "cell line": "OCI-AML2", "setting": "72 h", "IC50": "0.017 µM"}
{"SMILES": "COc1cc(C2Oc3cc([C@H]4Oc5cc(O)cc(O)c5C(=O)[C@@H]4O)ccc3OC2CO)ccc1O (some centres unmarked)", "cell line": "RWPE-1", "test": "CCK-8", "setting": "72 h", "IC50": "> 300 µM"}
{"SMILES": "Cc1ccc2c(Cl)cc(Cl)c(O)c2n1", "cell line": "L02", "test": "MTT", "setting": "48 h", "IC50": "> 100 µM"}
{"SMILES": "CCN1C(=O)N(c2c(F)c(OC)cc(OC)c2F)Cc2cnc3[nH]c(CN4CCOCC4)cc3c21", "cell line": "Li-7", "test": "ATP luminescence", "setting": "96 h", "IC50": "0.054 µM"}
{"SMILES": "Oc1ccc(Nc2nc(-c3ccc(Cl)cc3)cs2)cc1", "cell line": "WM-115", "test": "MTS", "setting": "72 h", "IC50": "11.7 µM"}
{"SMILES": "Cc1c(OCC(F)(F)F)ccnc1COc1ccc(NC(=O)Nc2cccc(C(F)(F)F)c2)cc1", "cell line": "L02", "test": "MTT", "setting": "72 h", "IC50": "> 100 µM"}
{"SMILES": "Cc1cc(Oc2ccc(NC(=O)c3sc(-c4ccccn4)nc3C)cc2F)c2nncn2n1", "cell line": "L02", "test": "MTT", "IC50": "> 50 µM"}
{"SMILES": "COCCCOc1ccnc(COc2ccc(NC(=O)Nc3ccc(OC)cc3)cc2)c1C", "cell line": "L02", "test": "MTT", "setting": "72 h", "IC50": "> 100 µM"}
{"SMILES": "C=CCNC1=C2C[C@@H](C)C[C@H](OC)[C@H](O)[C@@H](C)/C=C(\\C)[C@H](OC(N)=O)[C@@H](OC)/C=C\\C=C(/C)C(=O)NC(=CC1=O)C2=O", "cell line": "ARPE-19", "test": "MTT", "IC50": "1 µM"}
